Among all 2,500 compounds or so, about 1,200 (48%) were called active. The set was probably picked from earlier hits. Some of the results follow. A number with no mark means an inactive call.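 The calls were made as follows: active = mean activation above the low control average plus 3 SD, as set in the primary screen (cut at about 12% in these data); inactive = the rest.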
Target: Troponin I, cardiac muscle (Homo sapiens) + Troponin T, cardiac muscle (Homo sapiens) + Troponin C, slow skeletal and cardiac muscles (Homo sapiens) (UniProt P19429+P45379+P63316)
Test: cardiac RTF calcium sensitivity activators, confirmation, biochemical, IANBD-TnC fluorescence, triplicate (AID 504383);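 also: 0% = DMSO at 0.472 mM calcium and 100% = DMSO at 2.9 mM calcium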
Conditions: IANBD-labeled cardiac RTF, Ca2+ sensitivity fluorescence; at 7.2 µM; active compounds read high; scaled from EC20 to saturating calcium; tested at EC20 calcium, 0.472 mM
How it was run: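 Assay system: labelled regulated thin filament protein complex; schedule: 15 min compound incubation with filaments at 25 °C; benchmarks: low control EC20 calcium, high control EC100 calcium; reagent: Ca2+ 0.472 mM, EC20 level; doses: one dose, 7.2 µM nominal; evaluation: fluorescence gain scaled between EC20 and EC100 calcium controls; signal: filament fluorescence intensity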

| SMILES | activation |
| --- | --- |
| Cc1ccc(-c2nc(C)sc2CC(=O)O)cc1 | 28.5% (active) |
| Cc1cccc(N2C(=O)c3cccc4c(N)ccc(c34)C2=O)c1 | 0.54% |
| CC[n+]1c(/C=C/N(C)c2ccccc2)oc2ccc(F)cc21 | 14.5% (active) |
| O=C1c2ccccc2C(Nc2cccnc2)N1Cc1ccccc1Cl (stereo not drawn) | 54.5% (active) |
| CCN1/C(=C\c2ccc3cc(C)ccc3[n+]2CC)Sc2cc(C)c(C)cc21 | 6.91% |
| CN(/N=C/c1ccc(N(C)C)cc1)C1=NS(=O)(=O)c2ccccc21 | 32.9% (active) |
| CCOC(=O)/C(C#N)=C\C=C1C=CN(C)C=C1 | 8.19% |
| COc1ccc(C2c3ccc(O)cc3Oc3ncn(CCCO)c(=N)c32)cc1OC (stereo not drawn) | 6.69% |
| COC(=O)C1=C(CSc2nc3c(cc2C#N)CN(C)CC3)OC(N)=C(C#N)C1c1ccccc1F (stereo not drawn) | 10.6% |
| COC(=O)N1c2ccccc2CCc2ccccc21 | 8.65% |
| CCN(CC(=O)Nc1ccccc1C(F)(F)F)C(=O)c1ccc(-n2nc(C)c(CCC(=O)OC)c2C)cc1 | 29.8% (active) |
| Cc1ccc(N=Cc2sc(O)c3ccccc23)c(C)c1 | 7.52% |
| CC(C)c1ccc(OCC(=O)NC(Cc2c[nH]c3ccccc23)C(=O)O)cc1 (stereo not drawn) | 4.54% |
| O=C(CSc1nc2ncc(Br)cc2[nH]1)c1cccc([N+](=O)[O-])c1 | 64% (active) |
| CN(C)c1ccc(/C=N/N(CCO)C2=NS(=O)(=O)c3ccccc32)cc1 | 13.5% (active) |
| COc1ccccc1NCC(=O)NC(=O)NC1CCCCC1 | 13.1% (active) |
| Nc1c(C(=O)C2CC2)sc2nc(-c3ccccc3)cc(C(F)(F)F)c12 | 30.1% (active) |
| Cc1cc(C)nc(NS(=O)(=O)c2ccc(NC(=O)CSc3nc4ccccc4[nH]3)cc2)n1 | 8.08% |
| CN1CCN(c2ccc(-c3cccc(NC(=O)COc4ccccc4)c3)nn2)CC1 | 25% (active) |
| Cc1ccccc1N(CC(N)=O)S(C)(=O)=O | 4.33% |
| CCN(C(=O)c1cnc(NC(C)C)cc1C(F)(F)F)c1ccc(Cl)cc1 | 4.41% |
| CN(C)CCCN1C(=O)c2cccc3c([N+](=O)[O-])ccc(c23)C1=O | 38.5% (active) |
| O=S(=O)(c1ccccc1Cl)N1CCC(Cc2ccccc2)CC1 | 10.4% |
| COc1ccccc1N1C(C)=CC(=C(C#N)c2nc3ccccc3s2)C=C1C | 11.1% |

| SMILES | activation |
| --- | --- |
| Cc1noc(/C=C/c2ccc(-c3ccccc3Cl)o2)c1[N+](=O)[O-] | -1.31% |
| COc1ccc(NC(=O)CCN2CC(C)OC(C)C2)c(OC)c1 (stereo not drawn) | 4.53% |
| Cc1cc(C)n(-c2ccc(C(=O)O)cc2)n1 | 16.2% (active) |
| O=C(CSc1nnc(-c2ccco2)o1)NC1CCCCC1 | 6.06% |
| CCN1C(=O)/C(=C/C=C2/SCCN2C)SC1=S | 42.9% (active) |
| O=c1[nH][nH]c(C(F)(F)F)c1C=NCc1ccccc1Cl | 33.6% (active) |
| O=C(O)CN1C(=O)/C(=C/c2ccc(SCc3ccccc3)o2)SC1=S | 39.7% (active) |
| CC1=Nc2ccccc2/C1=C/c1sc(=S)n(-c2cccc(C(=O)O)c2)c1O | 13.1% (active) |
| N#Cc1c(-c2ccccc2F)cc(C2CC2)nc1SCC(=O)c1cccs1 | 14.3% (active) |
| CC(C)CC1C(C#N)=C(N)SC(N)=C1C#N | 4.27% |
| N=C1/C(=C\c2coc3ccccc3c2=O)C(=O)N=C2SC=CN12 | 12.3% (active) |
| CC1=Nc2ccccc2/C1=C\c1nc(-c2ccc(F)cc2)oc1O | 7.33% |
| O=C(/C=C/c1ccccc1)N/C(=C/c1ccccc1)C(=O)NCCCO | 9.8% |
| O=C(O)c1ccccc1CSc1nnnn1-c1ccccc1 | 51.1% (active) |
| COc1ccccc1C(=O)NNC(=O)CCCN1C(=O)/C(=C/c2cccs2)SC1=S | 1.62% |
| O=C1c2ccccc2C(=O)N1CC1=NCCc2ccccc21 | 11.2% |
| O=C(CCCN1C(=O)c2ccccc2C1=O)Nc1ccc(S(=O)(=O)N2CCCCC2)cc1 | 4.61% |
| COc1cccc(CC(NC(C)=O)C(=O)NC2CCN(c3nc(C)cc(C)c3C#N)CC2)c1OC (stereo not drawn) | 34% (active) |
| CSc1nc2ccccc2n1CC(=O)Nc1c(C)cccc1C | 12.7% (active) |
| COc1cc(-c2c(-c3ccc4c(c3)OCO4)noc2C)ccc1F | 37.8% (active) |
| Cc1cc(Br)c2c(c1)C(O)(N1CCCCC1C)C(=O)N2 (stereo not drawn) | 12.6% (active) |
| Cc1cc(Cn2nc(C(=O)NCC3CC3)cc2-c2ccccc2)on1 | 6.6% |
| COc1ccc(CCNC(=O)c2ccccc2OCc2c(C)noc2C)cc1 | 7.09% |
| O=C1NCCCCC1NS(=O)(=O)c1cccc(C(F)(F)F)c1 (stereo not drawn) | 7.86% |

| SMILES | activation |
| --- | --- |
| CCc1cc[n+](-c2nc([O-])sc2C=O)cc1 | 14.1% (active) |
| COc1ccc(CNC(=O)c2cc3c(s2)CS(=O)C3)cc1 (stereo not drawn) | 6.8% |
| O=[n+]1c2c(n([O-])c3cc(F)c(N4CCCC4)cc31)CCCC2 | 259% (active) |
| COc1cc2c3nnc(-c4ccc(F)cc4)c-3cn(Cc3cccc(F)c3)c2cc1OC | 446% (active) |
| COc1cc(OC)c(NC(=O)c2cc3ccccc3cc2O)cc1Cl | 12.7% (active) |
| COCC(=O)NC1CCN(S(=O)(=O)c2cccc(C(C)=O)c2)CC1 | 14.3% (active) |
| CC1=CC(=C(C#N)c2nc3ccccc3s2)C=C(C)N1c1ccc(F)cc1 | 74.2% (active) |
| Cc1ccc(CNC(=O)c2ccc(S(=O)(=O)N3CCCCC3)cc2)cc1 | 6.31% |
| CC1CN(c2ccc(NS(=O)(=O)c3ccccc3)cc2C(=O)O)CC(C)O1 (stereo not drawn) | 98.7% (active) |
| CCOc1cc(N2CCOCC2)c(OCC)cc1NC(=O)CCS(=O)(=O)c1ccc(Cl)cc1 | 72% (active) |
| COC(=O)Cc1ccc(NC(=S)NCCCN2CCOCC2)cc1 | 2.97% |
| COC(=O)c1cc(NC(=O)c2ccccc2)c(=O)oc1C/C=N\OCc1ccc(Cl)cc1Cl | 3.6% |
| Cn1c(O)c(/C=N/NC(=O)c2cc3ccccc3cc2O)c2ccccc21 | 228% (active) |
| CC(O)c1cccc(N=Cc2ccc3ccccc3c2O)c1 (stereo not drawn) | 13.9% (active) |
| C=C(C)c1sc(-c2ccc(Cl)cc2)nc1C | 1.76% |
| CCOc1ccc2nc3cc(NCc4ccc(OC)cc4)ccc3c(N)c2c1 | 4.24% |
| Cc1ccc(NC(=O)Cn2ccnc2)cc1C | 6.24% |
| O=C(COc1ccc(Cl)cc1[N+](=O)[O-])N1CCCCCC1 | 5.74% |
| CC[n+]1c(/C=C2\Sc3ccccc3N2C)ccc2cccc(C)c21 | 6.15% |
| CC(=O)Nc1ccc(S(=O)(=O)NCCC(=O)OCC(=O)c2cc(C)ccc2C)cc1 | 10.1% |
| COCCCN1C(=O)/C(=C/c2ccc(CNS(=O)(=O)c3ccccc3)o2)C(C(=O)OC)=C1C | 8.19% |
| COc1ccc(OC(C)C(=O)Nc2cccc(OC)c2)cc1 (stereo not drawn) | 7.49% |
| COC(=O)C1(C)NC(c2ccc(C)cc2)C2C(=O)N(c3ccc(F)cc3)C(=O)C21 (stereo not drawn) | 17% (active) |
| CCCn1c(N2CCN(CC(=O)c3c[nH]c4ccccc34)CC2)nc2c1c(=O)[nH]c(=O)n2C | 8.31% |

| SMILES | activation |
| --- | --- |
| CCOC(=O)C1CCCN(C(=O)c2cccc(S(=O)(=O)N3CC(C)OC(C)C3)c2)C1 (stereo not drawn) | -1.51% |
| Cc1cc(/C=C2\NC(=S)N(C)C2=O)ccc1N1CCCC1 | 26.1% (active) |
| COc1cc([N+](=O)[O-])ccc1NC(=O)COC(=O)c1n[nH]c2ccccc12 | 6.72% |
| O=C(O)CN1C(=O)c2cccc3c(Br)ccc1c23 | 89% (active) |
| COc1cccc(C(=O)NC2CC3CCCC(C2)N3CC(=O)Nc2ccc(N(C)C)cc2)c1 (stereo not drawn) | 21.3% (active) |
| Cc1ccc(CCC(=O)Nc2cc(Cl)ccc2Cl)o1 | 7.16% |
| CCOC(=O)c1c(=O)n(O)c2ccc(OC)cc2[n+]1[O-] | 8.7% |
| NC(=O)N/N=C/c1ccc(N2CCOCC2)s1 | 3.82% |
| COc1ccc(C2C(C#N)=C(N)SC(N)=C2C#N)cc1OC | 6.65% |
| CCCCc1ccc(NC(=O)N2CCNC(=O)C2CC(=O)Nc2ccsc2C(=O)OC)cc1 (stereo not drawn) | 5.97% |
| CCn1cc(Cl)c(C(=O)NNC(=O)CCn2cc([N+](=O)[O-])cn2)n1 | 23.9% (active) |
| COc1cc(/C=C/C(=O)c2ccc3c(c2)OCO3)cc(Cl)c1O | 15.6% (active) |
| Cc1cc(C)c(NC(=S)N(C)C)c(C)c1 | 42.1% (active) |
| COc1ccc(NC(=O)CS(=O)(=O)c2cccc(Cl)c2)cc1 | 6.14% |
| COc1cc(NC(=O)CSc2ccccc2)c(C(=O)O)cc1OC | 23.2% (active) |
| COc1ccc(OC)c(NC(=S)Nc2ccccc2)c1 | 5.57% |
| Cc1ccccc1NS(=O)(=O)c1ccc(OCC(=O)N2CCCCC2)cc1 | 6.33% |
| CCOCCn1c(CN2CCN(CC)CC2)nc2c1c(=O)n(C)c(=O)n2C | 66% (active) |
| C(=Cc1c[nH]c2ccccc12)c1nccc2ccccc12 | 16.3% (active) |
| COc1ccc(Nc2cc(C)nc3ccc(OC)cc23)cc1 | 4.34% |
| O=C(c1ccc(Cn2cc([N+](=O)[O-])cn2)o1)N1N=C(C(F)F)CC1(O)C(F)F (stereo not drawn) | 14.1% (active) |

— PubChem BioAssay AID504383 (The Scripps Research Institute Molecular Screening Center, 2011)
